# Measured values pooled from the literature.
# Each line is one published result; the experiments were not run side by side.
SMILES,tested on,assay,test system,setting,endpoint,result
CCN(CC)CCO[C@H]1CC[C@@]2(C)C(=CC[C@@H]3[C@@H]2CC[C@]2(C)C(=O)CC[C@@H]32)C1,MA104,"cell growth or viability, MTS",,24 h,CC50,219 µM
CC[C@H](C)[C@H](NC(=O)[C@H](CCCNC(=N)N)NC(=O)[C@H](CCC(=O)O)NC(C)=O)C(=O)N[C@H]1CSSC[C@@H](C(=O)N[C@H](C(N)=O)[C@@H](C)O)NC(=O)[C@H](CCCNC(=N)N)NC(=O)[C@H](Cc2c[nH]cn2)NC(=O)[C@H](Cc2cccc3ccccc23)NC(=O)CNC(=O)[C@H](Cc2c[nH]c3ccccc23)NC(=O)[C@H](CC(=O)O)NC(=O)[C@H](CCC(N)=O)NC(=O)[C@H](Cc2c[nH]c3ccccc23)NC(=O)[C@H](C(C)C)NC1=O,,,PBS,pH 7.4,solubility,380 µg/mL
C#Cc1ccc2c(c1)C(c1ccccn1)=NCc1c(-c3cnco3)ncn1-2.Cl,,,water,"10 min, 37 °C",kinetic solubility,2400 µg/mL
CC1(C)CC(NC(=O)C(=O)Nc2ccc(Cl)cc2)CC(C)(C)N1,Cf2Th-CCR5,"cell growth or viability, MTS",,48 h,CC50,> 100 µM
COc1ccc2[nH]cc(CCN(C)C)c2c1,,potentiometric,water,,pKa,9.1
N[C@@H]1C[C@H]1c1ccccc1 (racemic),"Cytochrome P450 2A6 (CYP2A6, Homo sapiens, UniProt P11509)","enzyme activity, inhibitor, fluorescence",,,IC50,0.49 µM
CC[C@@H]1CN2CCc3c([nH]c4cccc(OC)c34)[C@H]2C[C@@H]1/C(=C\OC)C(=O)OC,dog Hepatocyte,metabolic stability,hepatocytes,,half-life,> 2 h
CC[C@H](C)[C@H](NC(C)=O)C(=O)N[C@H]1CSSC[C@@H](C(=O)N[C@H](C(N)=O)[C@@H](C)O)NC(=O)[C@H](CCCNC(=N)N)NC(=O)[C@H](Cc2c[nH]cn2)NC(=O)[C@@](C)(CC)NC(=O)CNC(=O)[C@H](Cc2c[nH]c3ccccc23)NC(=O)[C@H](CC(=O)O)NC(=O)[C@H](CCC(N)=O)NC(=O)[C@H](Cc2c[nH]c3ccccc23)NC(=O)[C@H](C(C)C)NC1=O,,,PBS,pH 7.4,solubility,3600 µg/mL
Cc1ncc(C)n2nc(/C=C/c3nc(N4CCCC4)cc(N4CCOCC4)n3)nc12,,,"male beagle dog, plasma","oral, 0.3 mg/kg",bioavailability,42%
